# Rows were chosen to be rich in hits. Some 3% of all compounds tested hit in one or more screens of this group.
# NPY1 pot ag: potentiates or activates human NPY-Y1 receptor; P25929; NPY-Y1 expressing cells, potentiator/agonist activation; activation, % at 3.6 µM; hit rate 0.37% among 220,000; AID 1304; in the data active = activation above about 33%, passing the limit was not always enough;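 also: cells stimulated with NPY at EC10 then isoproterenol at EC100; 0% = low agonist plus stimulus and 100% = saturating agonist plus stimulus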
# Target sequence (P25929 whole entry, looked up): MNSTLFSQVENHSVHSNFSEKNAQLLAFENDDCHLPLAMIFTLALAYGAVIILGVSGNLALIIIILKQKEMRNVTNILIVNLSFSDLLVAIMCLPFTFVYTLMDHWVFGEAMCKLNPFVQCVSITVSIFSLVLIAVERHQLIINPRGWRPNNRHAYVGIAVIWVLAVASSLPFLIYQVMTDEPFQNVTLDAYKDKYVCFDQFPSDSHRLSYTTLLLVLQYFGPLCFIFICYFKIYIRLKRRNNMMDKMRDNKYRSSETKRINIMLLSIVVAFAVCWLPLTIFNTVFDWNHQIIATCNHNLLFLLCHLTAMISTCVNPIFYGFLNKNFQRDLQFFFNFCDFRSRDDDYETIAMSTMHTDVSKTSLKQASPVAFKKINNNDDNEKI
# NPY Y2 blocker: antagonists of human neuropeptide Y receptor Y2. AID 793. P49146. inhibition, % at 2.7 µM. hit rate 0.99% among 140,000. NPY-Y2 expressing cells, antagonist mode;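 also: 0% = vehicle with agonist challenge and 100% = reference antagonist with challenge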
# Hsp70 act: Hsp70 transcriptional activation, primary screen | HeLa Hsp70 promoter luciferase reporter, luminescence; scaled: vehicle 0, proteasome-inhibitor control 100% | activation, % at 10 µM | hit rate 0.04% among 200,000 | AID 1203;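 active = activation above the mean across all tested compounds plus 3 SD, cutoff set per campaign, cut at about 5.5% in these data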;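 also: 100% = MG132 at 30 µM as the positive control and 0% = DMSO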
# NPY-Y2 PAM-ag: potentiators or agonists of human neuropeptide Y receptor Y2. P49146. cells expressing NPY-Y2, potentiator/agonist read-out. activation, % at 3.6 µM. hit rate 0.45% among 220,000. AID 1359; in the data active = activation above about 27%;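 also: cells stimulated with NPY near EC25 plus isoproterenol at EC100; 0% = vehicle plus submaximal agonist and 100% = vehicle plus saturating agonist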
# Wee1 stabilizer: human Wee1 degradation inhibition, primary screen; reporter increase, % at 5 µM; P30291; AID 1321; HeLa Luc-Wee1K328M stability, luciferase luminescence; 100% = proteasome inhibitor MG132 effect; hit rate 1.2% among 220,000;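 active = activation above the mean of all tested compounds plus 3 SD, set per screening run, cut at about 8.8% in these data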;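 also: cells exposed to compound for 20 h before luminescence read; 0% = DMSO alone and 100% = MG132 at 30 µM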
# NPY Y1 blocker: NPY-Y1 (human) receptor antagonism. P25929. HEK293-CNG Y1 cells, membrane potential fluorescence; NPY at EC95, then isoproterenol. inhibition, % at 3.6 µM. hit rate 1% among 200,000. AID 1040;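 active = inhibition above the campaign mean inhibition of all tested compounds plus 3 SD, cut at about 20% in these data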;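 also: 0% = DMSO wells given NPY plus isoproterenol and 100% = isoproterenol alone without NPY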
#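 Material: HEK293 Y1/CNG channel cell line; also added: NPY (25 nM), isoproterenol (1 µM), Ro 20-1724 (25 µM); doses: one concentration, 3.6 µM, in 0.4% DMSO; schedule: compound incubation 1 h at room temperature, readout 45 min post-stimulation; technique: membrane potential fluorescence; measure: fluorescence ratio normalized to % inhibition between controls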
# NPY-Y1 ant conf: confirmation of human neuropeptide Y receptor Y1 antagonists; shares compounds with NPY Y1 blocker; HEK293-CNG NPY-Y1, membrane potential fluorescence, cAMP; NPY challenge against isoproterenol-raised cAMP; inhibition, % at 3.6 µM; hit rate 21% among 1,200; AID 1254; in the data active = inhibition above about 20%;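 also: 0% = vehicle with agonist plus stimulus and 100% = stimulus alone without agonist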
# NPY-Y2 antag ct: counter-screen for NPY-Y1 antagonists: human NPY-Y2 antagonism. inhibition, % at 3.6 µM. AID 1255. HEK293 NPY-Y2 CNG membrane potential fluorescence; cells given NPY, then isoproterenol. hit rate 28% among 1,200. shares compounds with NPY Y1 blocker;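 also: 0% = DMSO with agonist challenge and 100% = reference antagonist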
# * = called active by the depositor; . = not tested or not shown; ! = a repeat was not active. Rule as the data show it, unless noted: active = inhibition above about 17%; inactive = the rest.
SMILES,NPY1 pot ag,NPY Y2 blocker,Hsp70 act,NPY-Y2 PAM-ag,Wee1 stabilizer,NPY Y1 blocker,NPY-Y1 ant conf,NPY-Y2 antag ct
CC1CCN(CCCn2c(SCC(=O)Nc3ccccc3Cl)nc3ccccc3c2=O)CC1,-39,.,0,-15,0,31*,25*,24*
COc1ccc(CC2(CO)CCN(C/C=C/c3ccccc3OC)CC2)cc1,-30,.,0,-15,0,27*,17,23*
CCN(CC)S(=O)(=O)c1cccc(NC(=O)c2ccc(C#N)cc2)c1,-14,.,0,-23,-1,22*,-1,3
C=CCOn1c(=O)c(=O)n(OCc2ccccc2)c2ccccc21,-29,5,0,-23,0,-3,.,.
Cc1nc2cc(-c3sccc3-n3cccc3)nn2c(C)c1C,-60,2,0,-31,3,22*,17,20*
O=C(COc1ccc(Cl)cc1Cl)N1CCN(c2ccccn2)CC1,-9,.,0,2,6,3,.,.
CCC(=O)Nc1ccc(/C(C)=N\NS(=O)(=O)c2ccc(C)cc2)cc1,18,6,0,4,-2,-2,.,.
CN(Cc1ccccc1)S(=O)(=O)c1ccc(N2CCOCC2)nc1,0,.,.,-14,-2,.,.,.
Cc1ccc2nc3c(c(C(=O)O)c2c1)CCC3,-38,8,0,-2,2,22*,5,11
CC(=O)Nc1nc(-c2ccc3c(c2)CCN3S(C)(=O)=O)cs1,-9,.,0,10,1,5,.,.
CCOc1ccc2nc(NCCNC(=O)C(C)C)c(C)cc2c1,-8,9,0,-8,-2,2,.,.
Cc1cc(NC(=O)CC2CCCC2)n(-c2nc3ccccc3[nH]2)n1,-24,17,0,-7,-1,21*,17,8
CN(C)CCCOc1ccc(C(C)(C)c2ccccc2)cc1,-49,13,0,-34,-3,23*,14,23*
Cc1cccc(NC(=O)C2CCN(S(=O)(=O)c3cccc4nsnc34)CC2)n1,-33,-2,0,2,0,5,.,.
COc1ccc(C2CC(c3ccc4ccccc4c3)=NN2C(=O)CNC2CCCCC2)cc1 (stereo not given),5,.,0,15,-3,30*,37*,33*
COc1cc(NC2c3ccccc3C(=O)N2Cc2ccc3c(c2)OCO3)cc(OC)c1OC (stereo not given),-7,15,0,-21,-3,23*,16,7
CCN(C(=O)c1ccc(C(C)(C)C)cc1)c1nnc(Cn2nnc3ccccc32)s1,-99,4,0,-64,-2,31*,41*,16
COc1ccc(C2Nc3ccccc3C(=O)N2c2ccccc2)cc1CSc1ccccn1 (stereo not given),0,8,0,5,-1,11,.,.
N#CCSc1nnc(COc2cccc3ccccc23)n1-c1ccccc1,31,15,0,8,-1,2,.,.
Cc1nn(C(C)(C)C)c(OC(=O)c2ccco2)c1Sc1ccccc1,0,6,0,12,0,3,.,.
Cc1cccc(COCC(CC(C)C)N2CCN(C(=O)c3ccc(C(F)(F)F)cc3)CCC2=O)c1 (stereo not given),-23,14,0,-4,7,13,.,.
CCOc1ccc2c(c1)C(C)=CC(C)(C)N2S(=O)(=O)c1ccc(C)cc1,-28,.,0,-24,0,57*,39*,25*
COc1ccc(N(C)S(=O)(=O)c2cccc3cccnc23)c(OC)c1,-4,3,0,2,1,3,.,.
C/C(=N\NC(=O)C(=O)Nc1cc(C)ccc1C)c1ccncc1,13,.,.,-6,4,.,.,.
CCOc1ccc(C2=Nn3c(nnc3-c3ccccc3OC)SC2)cc1,-23,6,0,-31,-2,26*,7,27*
SMILES,NPY1 pot ag,NPY Y2 blocker,Hsp70 act,NPY-Y2 PAM-ag,Wee1 stabilizer,NPY Y1 blocker,NPY-Y1 ant conf,NPY-Y2 antag ct
c1ccc2c(NC3CCCC3)nnc(NC3CCCC3)c2c1,-1,12,0,-2,0,23*,1,35*
CC(C)CCNC(=O)c1cccc(S(=O)(=O)N2CCc3ccccc32)c1,-3,4,0,-9,1,4,.,.
COc1c(Cl)ccc(Cl)c1C(=O)NC(=S)N1CCOCC1,1,.,0,3,2,1,.,.
CCc1cc(-c2[nH]ncc2-c2ccc3c(c2)OCO3)c(O)cc1O,16,1,0,10,-2,20*,21*,0
NNC(=O)CN1C(c2ccc(Br)cc2)=Nc2ccc(Br)cc2C1c1ccccc1 (stereo not given),-6,2,0,-3,-3,6,.,.
Cc1cccc(C)c1N1CCN(C(=O)N2CCOCC2)CC1,5,.,0,3,1,1,.,.
COc1ccccc1-n1c(-c2ccccc2)c[n+]2c1CCc1ccccc1-2,-66,.,0,14,0,33*,21*!,14
CCCCOc1ccc(C(=O)OC(C)CN(C)C)cc1 (stereo not given),-31,11,0,-34,0,24*,6,9
CCN1C(=O)c2ccc(C(=O)NCc3ccc4c(c3)OCO4)cc2C1=O,-25,3,0,-5,-1,26*,5,8
CCCC(CCC)=NNC(=O)CN(Cc1ccccc1)S(=O)(=O)c1ccccc1,5,3,0,9,-1,3,.,.
CCCC(c1nnnn1C(C)(C)C)N1CCN(Cc2ccccc2OC)CC1 (stereo not given),-10,.,0,-23,-3,22*,7,5
CN1CCN(C(=O)c2ccccc2-c2nc(-c3ccccc3)no2)CC1,14,3,0,9,-1,28*,0,2
COc1ccc(N(C(=O)C2CCCCC2)S(=O)(=O)c2cccc3cccnc23)cc1,-2,.,0,-7,1,31*,21*,7
Cc1nnc(SCC(=O)NC(C)(C)C)n1C1CCCCC1,13,0,0,2,4,5,.,.
Cc1ccc(CNC(=O)c2ccc(NS(=O)(=O)c3c(C)noc3C)cc2)cc1,-7,10,0,-3,-3,28*,11,10
CC(C)(C)c1ccc(CSc2nnc(-c3ccccn3)n2Cc2ccco2)cc1,-16,16,0,-16,2,21*,7,13
Cc1occc1C(=O)N/N=C/C=C/c1ccccc1,-1,.,0,0,4,2,.,.
C/C(=N\NC(=O)c1cccc(N/N=C(\C)c2cc(O)ccc2O)c1)c1cc(O)ccc1O,16,.,0,10,2,-3,.,.
